Compounds with a hit are over-represented: about 2.9% of the library has one in this group of screens.
SIRT5 inh – SIRT5 desuccinylase inhibitors, primary screen, biochemical, fluorescence imaging, single point, set 5 | AID 652115, 2013 | inhibition, % at 15 µM | NAD-dependent protein deacylase sirtuin-5, mitochondrial (Homo sapiens), Q9NXA8 | 1.1% of 330,000 active | Purified SirT5, succinyl-peptide AMC, trypsin-coupled fluorescence; in the data active means inhibition above about 15%; inconclusive means no clear call, values can overlap the other calls
DENV2 CPE rescue – inhibitors of DENV2 cytopathic effect, primary screen, cell-based, plate reader, single concentration; DENV2-infected cells, cytopathic effect rescue; CPE inhibition, % at 9.99 µM; 1.7% of 350,000 active; in the data active means CPE inhibition above about 20%, passing the limit was not always enough; inconclusive means no clear call, values can overlap the other calls; tested in BHK-21 cells;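 further: 0% = median of neutral control wells and 100% = median of positive control wells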
E-sel inducer – E-selectin induction in HUVECs, primary screen, imaging, HUVEC, immunofluorescence imaging, single point; activation, % at 7.58 µM; 0.37% of 260,000 active; normalized: neutral wells 0, TNF-alpha wells 100;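 active means mean E-selectin-positive cell signal at least 10% of the positive control, reached in at least 60% of replicates, without over 20% cell loss; inconclusive means no rule given, readout overlaps actives, possibly toxicity-flagged; inactive means the rest, including those meeting only one limit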
Target sequence (P16581 whole entry, looked up): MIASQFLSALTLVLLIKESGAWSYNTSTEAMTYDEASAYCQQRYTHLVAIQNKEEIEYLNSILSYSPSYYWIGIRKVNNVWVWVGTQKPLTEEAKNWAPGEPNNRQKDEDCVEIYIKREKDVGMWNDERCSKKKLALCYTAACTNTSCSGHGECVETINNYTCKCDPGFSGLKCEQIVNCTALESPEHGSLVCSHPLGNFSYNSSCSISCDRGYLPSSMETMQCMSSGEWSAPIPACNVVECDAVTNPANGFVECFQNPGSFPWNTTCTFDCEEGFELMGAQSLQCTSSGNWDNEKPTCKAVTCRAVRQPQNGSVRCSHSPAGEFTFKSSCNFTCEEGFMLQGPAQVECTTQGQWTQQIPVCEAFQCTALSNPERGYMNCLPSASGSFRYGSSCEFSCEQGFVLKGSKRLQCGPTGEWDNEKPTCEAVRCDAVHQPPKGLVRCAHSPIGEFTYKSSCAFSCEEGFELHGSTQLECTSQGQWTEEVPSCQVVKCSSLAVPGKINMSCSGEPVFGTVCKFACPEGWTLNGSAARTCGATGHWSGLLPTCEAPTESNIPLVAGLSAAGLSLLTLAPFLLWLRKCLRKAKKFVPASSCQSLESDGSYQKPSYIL
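Assay system: HUVEC primary endothelial cells. Input: 3,000 HUVEC seeded per well. Doses: one compound dose added by pin transfer. Read-out basis: % PE-positive cells. Benchmarks: TNF-alpha high, DMSO low. Detection: immunofluorescence imaging. Buffer or medium: EGM-2, gelatin.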
The depositor's hits bear a star; ? = inconclusive; nt = no result shown; ! = a repeat was not active.

SMILES	SIRT5 inh	DENV2 CPE rescue	E-sel inducer
Cc1csc(-c2nc3ccccc3n2C(C(=O)NC(C)(C)C)c2ccccc2)c1 (stereo not drawn)	-4	22*	0
COc1ccc(-c2ccc([C@H]3[C@@H](CO)N4CCCCN(C(=O)NC(C)C)C[C@@H]34)cc2)cc1	1	20	0
C[C@@H]1CCCCO[C@H](CN(C)Cc2ccc(C(F)(F)F)cc2)[C@H](C)CN([C@@H](C)CO)C(=O)c2cc(NC(=O)c3ccncc3)ccc2O1	13	-4	0
CC(C)(C)NC(=O)C(c1cccc2ccccc12)n1c(=O)c(-c2ccco2)nc2ccccc21 (stereo not drawn)	0	0	0
Cc1ccc(C(=O)NCC(=O)NCC(c2cccs2)N2CCOCC2)cc1C (stereo not drawn)	1	93*	nt
COc1ccc(CCCNC(=O)C2Cc3c(-c4ccccc4)ccnc3O2)cc1 (stereo not drawn)	1	-5	0
COc1ccc(-c2nnn(CC(=O)N(Cc3ccco3)C(C(=O)NCC3CCCO3)c3ccco3)n2)cc1 (stereo not drawn)	1	-4	0
C[C@H](NC(=O)[C@H]1[C@H](CO)[C@H]2Cn3c(cccc3=O)[C@@H]1N2Cc1cccnc1)c1ccccc1	3	81*	1
COCC(=O)N1CC2(CN(C(=O)NC(C)C)C2)c2c(n(C)c3cc(OC)ccc23)[C@@H]1CO	nt	26*	0
NC1=NC(=O)C(Cc2ccc(OC(F)(F)F)cc2)S1 (stereo not drawn)	-1	-1	0
CC(C)CC#Cc1ccc([C@H]2[C@H](CO)N3CCCCN(C(=O)NC4CCCC4)C[C@@H]23)cc1	17*	-29	0
CCOCCOC(=O)c1ccc(-n2cnc(C)n2)nc1	1	-4	0
COc1ccc(-c2c(-c3ccsc3)oc3ccc(N4CCOCC4)cc23)cn1	nt	nt	0
Cn1cc(C[C@@H](N)C(=O)O)c2ccccc21	0	1	nt
C[C@H]1CN([C@@H](C)CO)C(=O)c2cc(NS(=O)(=O)c3cccs3)ccc2O[C@@H]1CN(C)Cc1ccc(C(F)(F)F)cc1	8	-6	-6
CCOC(=O)C1CCN(c2nc3ccccc3n2CC(=O)c2ccccc2)CC1	-1	5	4
CC(C)Nc1nc(Nc2ccc(C#N)cc2)c2sccc2n1	nt	17	0
C[C@@H]1CN([C@@H](C)CO)C(=O)CCCn2cc(nn2)CO[C@H]1CN(C)C(=O)Nc1cccc(F)c1	0	87*!	0
CC1(c2nnnn2Cc2ccccc2)CCC(=O)N1CCCN1CCOCC1 (stereo not drawn)	-9	19	7
COC(=O)c1c(NC(=O)Cc2ccccc2)sc2c1C(C(=O)OC)CC2 (stereo not drawn)	-1	-1	0
CC(=O)Nc1cccc(C(=O)OC(C)C(=O)NC(=O)NC2CCCCC2)c1 (stereo not drawn)	-3	23*	8
COc1ccc2oc(C(=O)OCC(=O)Nc3ccc(NC(C)=O)cc3)c(C)c2c1	-3	19	nt
C[C@H]1CN([C@@H](C)CO)C(=O)c2cc(NC(=O)Nc3ccccc3)ccc2O[C@@H]1CN(C)S(=O)(=O)c1cn(C)cn1	-3	1	0
Cc1ccc(NC(=O)CSCC(=O)Nc2cc(Cl)ccc2N2CCN(C)CC2)cc1	-2	2	0
COC(=O)c1ccc2nc(-c3ccc(OC)c(OC)c3)c(Cc3ccccc3C(F)(F)F)n2c1	22*	-11	0
SMILES	SIRT5 inh	DENV2 CPE rescue	E-sel inducer
Clc1cccc(-c2ccc(CNCCCN3CCOCC3)o2)c1	-2	-1	0
CO[C@H](CN(C)Cc1ccc2c(c1)OCO2)[C@@H](C)CN(C(=O)c1ccccc1)[C@H](C)CO	5	0	0
Cc1ccc(C)c(C(=O)CC2(O)C(=O)N(C)c3ccccc32)c1 (stereo not drawn)	-4	10	nt
CCN(CC(=O)Nc1c(F)cccc1F)C(=O)c1ccc2c(=O)n3c(nc2c1)CCC3	-1	-5	nt
COc1cc(C)ccc1Oc1ccc([N+](=O)[O-])cc1	1	0	-1
Cc1cn(CCC(=O)Nc2ccc(N3CCOCC3)cc2)c2ccccc12	-1	-3	0
COc1ccc(CN(C)C[C@@H]2OCCCC[C@H](C)Oc3ccc(NS(=O)(=O)c4ccccc4)cc3C(=O)N([C@H](C)CO)C[C@H]2C)cc1	-5	32*	2
CCCNC(=O)C12CCC(C)(C(=O)O1)C2(C)C (stereo not drawn)	0	0	nt
CN(Cc1nc2ccccc2c(=O)[nH]1)C(=O)c1cccc(S(=O)(=O)N2CCCCCC2)c1	-12	2	1
COc1ncnc(OC)c1S(=O)(=O)NCc1ccccc1	-3	3	50*
Cc1ccc(NC(=O)CN2C(=O)N/C(=C/c3cc(C)n(-c4cccc(C(=O)O)c4)c3C)C2=O)cc1	19*	6	nt
O=C(Cc1ccccn1)N1CC(=O)N2[C@H](C1)[C@@H](c1ccc(C#CC3CCCCC3)cc1)[C@@H]2CO	8	5	0
CCCC(=O)Nc1ccc2c(c1)OC[C@H](C)N(C(=O)c1ccccn1)C[C@H](C)[C@H](OC)CN(C)C2=O	3	-13	0
CCCNC(=O)Nc1ccc2c(c1)OC[C@@H](C)N(C(=O)c1ccccc1F)C[C@@H](C)[C@H](OC)CN(C)C2=O	1	-7	0
COc1ccc2c3c([nH]c2c1)[C@@H](CO)NCC31CCN(Cc2ccc(F)cc2)CC1	-4	24*	0
O=[N+]([O-])c1ccccc1S(=O)(=O)N1CCc2ccccc2C1	2	-1	nt
CC(C)NC(=O)N(C)C[C@@H]1Oc2ccc(NC(=O)CCCN(C)C)cc2C(=O)N([C@@H](C)CO)C[C@H]1C	3	8	242*
COC(=O)C1(Cc2cc(-c3cccc(Br)c3)no2)CCN(C(=O)OC(C)(C)C)CC1	-4	nt	0
CNC(=O)C[C@H]1CC[C@@H]2[C@H](COC[C@@H](O)CN2C(=O)Nc2ccc3c(c2)OCO3)O1	1	102*	0
COC(=O)Cc1ccc(OC2(C)CCN(Cc3csc4ccccc34)C2)cc1 (stereo not drawn)	-1	26*	0
C[C@@H]1CN([C@@H](C)CO)S(=O)(=O)c2ccc(-c3ccncc3)cc2O[C@@H]1CN(C)Cc1ccc(Oc2ccccc2)cc1	2	-33	0
CC(=O)NC(c1cccs1)c1cc([N+](=O)[O-])c2cccnc2c1O (stereo not drawn)	4	87*	nt
C[C@@H]1CN([C@@H](C)CO)C(=O)c2cc(C3=CCCCC3)cnc2O[C@H]1CN(C)C(=O)Cc1ccncc1	-2	2	0

Screening results: PubChem BioAssay, Broad Institute
